{"data": "Experimental data of several laboratories", "effect on": "cell growth or viability", "note": "Compare with care: the assays were run in different laboratories."}
{"Compound": "COc1ccc(NC(=O)c2c(Nc3ccccc3)sc(C#N)c2NC(=O)CNc2ccccc2[N+](=O)[O-])cc1", "cell line": "HCT-116", "assay": "SRB", "setting": "10 nM, 48 h", "endpoint": "viability", "value": "90.4%"}
{"Compound": "CC#CC(=O)N1CC[C@@H](n2cc(-c3ccc(Oc4c(F)cccc4F)cc3)c3c(N)n[nH]c(=O)c32)C1", "cell line": "DOHH-2", "assay": "ATP luminescence", "setting": "72 h", "endpoint": "GI50", "value": "8.58 µM"}
{"Compound": "COc1ccc2occ(/C=C/c3cc(OC)c(OC)c(OC)c3)c(=O)c2c1", "cell line": "HSC-2", "assay": "MTT", "setting": "23 h", "endpoint": "CC50", "value": "4.2 µM"}
{"Compound": "Clc1ccccc1-c1ccc(CNCC2(N3CCCC3)COC2)o1", "cell line": "U-87 MG", "setting": "30 µM, 48 h", "endpoint": "viability", "value": "63.6%"}
{"Compound": "COc1ccc(-c2ccc(-c3ccc(C(=N)N)nc3)s2)cc1", "cell line": "OVCAR-8", "assay": "SRB", "endpoint": "GI50", "value": "2.12 µM"}
{"Compound": "COc1ccc(NC(=O)c2c(Nc3ccccc3)sc(C(=O)NN=Cc3ccc(C)cc3)c2NC(C)=O)cc1", "cell line": "HCT-116", "assay": "SRB", "setting": "100 µM, 48 h", "endpoint": "viability", "value": "76.1%"}
{"Compound": "CC(C)Cc1nn(C)c(=O)c2c(SCCCO)n(Cc3ccnc(NCCCCCN)c3)cc12", "cell line": "Raji", "assay": "MTT", "setting": "96 h", "endpoint": "EC50", "value": "0.69 µM"}
{"Compound": "COc1ccc(C=NNC(=O)c2sc(Nc3ccccc3)c(C(=O)Nc3ccc(OC)cc3)c2NC(C)=O)cc1", "cell line": "HCT-116", "assay": "SRB", "setting": "0.1 µM, 48 h", "endpoint": "viability", "value": "72.5%"}
{"Compound": "Cc1cccc2cc(CNCC3(N4CCCC4)COC3)cnc12", "cell line": "U-87 MG", "setting": "30 µM, 48 h", "endpoint": "viability", "value": "97.7%"}
{"Compound": "COc1ccc(NC(=O)c2c(Nc3ccccc3)sc(C#N)c2NC(=O)CNc2ccccc2Cl)cc1", "cell line": "HCT-116", "assay": "SRB", "setting": "10 µM, 48 h", "endpoint": "viability", "value": "62.9%"}
{"Compound": "COc1cc(-c2ccc(-c3ccc(C(=N)N)nc3)s2)cc(OC)c1OC", "cell line": "EKVX", "assay": "SRB", "endpoint": "GI50", "value": "5.19 µM"}
{"Compound": "CCCCCCCCCCCCCCCCOP(=O)([O-])OCC[N+](C)(C)C", "cell line": "DH82", "assay": "MTS", "setting": "20 µM, 24 h", "endpoint": "inhibition", "value": "43.9%"}
{"Compound": "COc1ccc(NC(=O)c2c(Nc3ccccc3)sc(C#N)c2NC(=O)CNc2ccccc2)cc1", "cell line": "HCT-116", "assay": "SRB", "setting": "10 µM, 48 h", "endpoint": "viability", "value": "87.2%"}
{"Compound": "COc1ccc(/C=C/c2coc3ccc(OC)cc3c2=O)cc1", "cell line": "HSC-2", "assay": "MTT", "setting": "6.7 h", "endpoint": "CC50", "value": "21 µM"}
{"Compound": "COC(=O)c1c(C)ncn1CC(c1c[nH]c2ccc(C)cc12)c1c[nH]c2ccc(C)cc12", "cell line": "DH82", "assay": "MTS", "setting": "20 µM, 24 h", "endpoint": "inhibition", "value": "11.3%"}
{"Compound": "CC(C)Cc1nn(C)c(=O)c2c(SCCCO)n(Cc3ccc(Cl)nc3)cc12", "cell line": "Raji", "assay": "MTT", "setting": "96 h", "endpoint": "EC50", "value": "1 µM"}
{"Compound": "COc1ccc(NC(=O)c2c(Nc3ccccc3)sc(C#N)c2NC(=O)CNc2ccc(Br)cc2)cc1", "cell line": "HCT-116", "assay": "SRB", "setting": "0.1 µM, 48 h", "endpoint": "viability", "value": "80.6%"}
{"Compound": "CC(C)Cc1nn(C)c(=O)c2c(SCCCO)n(Cc3ccc(NCCCCCN)nc3)cc12", "cell line": "Raji", "assay": "MTT", "setting": "96 h", "endpoint": "EC50", "value": "0.52 µM"}
{"Compound": "COc1ccc(NC(=O)c2c(Nc3ccccc3)sc(C#N)c2NC(=O)CNc2ccc(C)cc2)cc1", "cell line": "HCT-116", "assay": "SRB", "setting": "10 nM, 48 h", "endpoint": "viability", "value": "92.4%"}
{"Compound": "COCCn1cc(C#Cc2cc(C(=O)NCc3ccsc3)ccc2C)c2c(N)ncnc21", "cell line": "32D", "endpoint": "GI50", "value": "> 3 µM"}
{"Compound": "COc1ccc2occ(/C=C/c3ccc(O)cc3)c(=O)c2c1", "cell line": "HSC-2", "assay": "MTT", "setting": "6.7 h", "endpoint": "CC50", "value": "9.5 µM"}
{"Compound": "CCOC(=O)c1c(C)ncn1CC(c1cn(C)c2ccc([N+](=O)[O-])cc12)c1cn(C)c2ccc([N+](=O)[O-])cc12", "cell line": "DH82", "assay": "MTS", "setting": "20 µM, 24 h", "endpoint": "inhibition", "value": "20.5%"}
{"Compound": "CCn1c(=O)c(-c2cc(NC(=O)Nc3ccccc3)c(F)cc2Br)cc2cnc(NC)cc21", "cell line": "32D", "endpoint": "GI50", "value": "> 3 µM"}
{"Compound": "c1ccc(-c2ccc(CNCC3(N4CCCC4)COC3)s2)cc1", "cell line": "U-87 MG", "setting": "30 µM, 48 h", "endpoint": "viability", "value": "55.6%"}
{"Compound": "Cn1nnc2c(C(N)=O)ncn2c1=O", "cell line": "KATO3", "endpoint": "EC50", "value": "592 µM"}
{"Compound": "CCn1cc(C#Cc2cc(C(=O)NCc3ccsc3)ccc2C)c2c(N)ncnc21", "cell line": "32D", "endpoint": "GI50", "value": "0.0233 µM"}
{"Compound": "COc1ccc(NC(=O)c2c(Nc3ccccc3)sc(C(=O)NN=Cc3ccccc3)c2NC(C)=O)cc1", "cell line": "HCT-116", "assay": "SRB", "setting": "1 nM, 48 h", "endpoint": "viability", "value": "101%"}
{"Compound": "C[C@@H]1[C@H](O)[C@@H](C)/C=C/C=C/C=C/C=C/C=C/C=C/C=C/[C@H](O[C@@H]2O[C@H](C)[C@@H](O)[C@H](N)[C@@H]2O)C[C@@H]2O[C@](O)(C[C@@H](O)C[C@@H](O)[C@H](O)CC[C@@H](O)C[C@@H](O)CC(=O)O[C@H]1C)C[C@H](O)[C@H]2C(=O)O", "cell line": "DH82", "assay": "MTS", "setting": "200 µM, 72 h", "endpoint": "inhibition", "value": "42%"}
